Experimental data as given in ChEMBL document CHEMBL1139414, “Conformationally constrained analogues of diacylglycerol. 29. Cells sort diacylglycerol-lactone chemical zip codes to produce diverse and selective biological activities” (J Med Chem, 2008).

Biological target: Protein kinase C alpha type (Mus musculus, UniProt P20444)
Test: Displacement of [3H]PDBu form mouse PKCalpha by scintillation counting
Summary of the method: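 Partially purified mouse PKCα; competition with [³H]PDBU. ID50 obtained by fitting a sigmoidal competition curve and converted to Ki = ID50/(1+L/Kd). Pure compounds tested at 6–7 concentrations; crude library compounds at a single 1 μM concentration. Triplicates per concentration, at least three experiments; mean ± SEM.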

Structure (SMILES)	Ki [nM]
CCCC(CCC)C(=O)OCC1(CO)C/C(=C/c2cccc(C(F)(F)F)c2)C(=O)O1 (racemic)	15.5
CCCCCCC(=O)OCC1(CO)C/C(=C/c2ccc(N(C)C)cc2)C(=O)O1 (racemic)	357
Cc1ccc(C(=O)OCC2(CO)C/C(=C/c3ccc(C(F)(F)F)cc3)C(=O)O2)cc1 (racemic)	53
CCCCC(CC)C(=O)OCC1(CO)C/C(=C\c2ccc(N(C)C)cc2)C(=O)O1 (racemic; form 1)	12.9
CC(C)(C)CC(=O)OCC1(CO)C/C(=C/c2cccc(C(F)(F)F)c2)C(=O)O1 (racemic)	23.2
CCC(C(=O)OCC1(CO)C/C(=C/c2ccc(Br)cc2)C(=O)O1)c1ccccc1 (racemic)	33
CC(C)(C)CC(=O)OCC1(CO)C/C(=C/c2ccc(Cl)c(F)c2)C(=O)O1 (racemic)	45.1
CC(CC(=O)OCC1(CO)C/C(=C/c2cccc(C(F)(F)F)c2)C(=O)O1)CC(C)(C)C (racemic; form 2)	41
CCCCC(/C=C1/CC(CO)(COC(=O)c2ccc(C)cc2)OC1=O)CC (racemic)	171
CCCCC(/C=C1/CC(CO)(COC(=O)c2c(C(C)C)cc(C(C)C)cc2C(C)C)OC1=O)CC (racemic)	187
CCCCCCC(=O)OCC1(CO)C/C(=C/C(CC)CCCC)C(=O)O1 (racemic)	74.5
CC(CC(=O)OCC1(CO)C/C(=C/c2ccc(Cl)cc2)C(=O)O1)CC(C)(C)C (racemic)	16.8
CC(CC(=O)OCC1(CO)C/C(=C/c2ccc(C(F)(F)F)cc2)C(=O)O1)CC(C)(C)C (racemic)	18.4
Cc1cc(C)c(C(=O)OCC2(CO)C/C(=C/C3CCCCC3)C(=O)O2)c(C)c1 (racemic)	69.4
CC(C)(C)C(=O)OCC1(CO)C/C(=C/c2cc(C(F)(F)F)cc(C(F)(F)F)c2)C(=O)O1 (racemic)	39.8
Cc1cc(C)c(C(=O)OCC2(CO)C/C(=C/c3ccc(N(C)C)cc3)C(=O)O2)c(C)c1 (racemic)	517
CCCCCC/C=C1/CC(CO)(COC(=O)c2ccc(C)cc2)OC1=O (racemic)	60.2
CCCCC(/C=C1/CC(CO)(COC(=O)c2ccccc2)OC1=O)CC (racemic)	312
CCCCCC/C=C1/CC(CO)(COC(=O)C2CCCCC2)OC1=O (racemic)	28.9
CCCCC(CC)C(=O)OCC1(CO)C/C(=C/c2ccc(OC(F)(F)F)cc2)C(=O)O1 (racemic)	15.2
COc1ccc(/C=C2/CC(CO)(COC(=O)c3ccc(C(F)(F)F)cc3)OC2=O)cc1 (racemic)	149

Structure (SMILES)	Ki [nM]
CCCCC(CC)C(=O)OCC1(CO)C/C(=C\c2ccc(F)c(Br)c2)C(=O)O1 (racemic; form 1)	6.1
COc1ccc(/C=C2\CC(CO)(COC(=O)c3c(C)cc(C)cc3C)OC2=O)cc1 (racemic; form 2)	119
COc1ccc(C(=O)OCC2(CO)C/C(=C/c3ccc(C(F)(F)F)cc3)C(=O)O2)cc1 (racemic)	86.5
CCC(C(=O)OCC1(CO)C/C(=C/c2ccc(C(F)(F)F)cc2)C(=O)O1)c1ccccc1 (racemic)	41.7
CCCCC(/C=C1/CC(CO)(COC(=O)c2ccc(C(F)(F)F)cc2)OC1=O)CC (racemic)	187
O=C1OC(CO)(COC(=O)c2ccc([N+](=O)[O-])cc2)C/C1=C/C1CCCCC1 (racemic)	426
O=C1OC(CO)(COC(=O)c2ccc(C(F)(F)F)cc2)C/C1=C/c1ccc(C(F)(F)F)cc1 (racemic)	72.4
CC(C)(C)C(=O)OCC1(CO)C/C(=C/c2ccc(Cl)cc2)C(=O)O1 (racemic)	29.4
CC(C)(C)CC(=O)OCC1(CO)C/C(=C/c2ccc(C(F)(F)F)cc2)C(=O)O1 (racemic)	24.7
CCCC(CCC)C(=O)OCC1(CO)C/C(=C/c2ccccc2C(F)(F)F)C(=O)O1 (racemic)	29.6
O=C1OC(CO)(COC(=O)C2CCCCC2)C/C1=C/C1CCCCC1 (racemic)	89.4
CN(C)c1ccc(C(=O)OCC2(CO)C/C(=C/C3CCCCC3)C(=O)O2)cc1 (racemic)	305
CCCCC(CC)C(=O)OCC1(CO)C/C(=C/C2CCCCC2)C(=O)O1 (racemic)	30.2
CN(C)c1ccc(C(=O)OCC2(CO)C/C(=C/c3ccccc3)C(=O)O2)cc1 (racemic)	251
CCCCC(CC)C(=O)OCC1(CO)C/C(=C/c2ccc(C(F)(F)F)cc2)C(=O)O1 (racemic; form 1)	15.5
CC(C)(C)C(=O)OCC1(CO)C/C(=C/c2ccc(Cl)c(F)c2)C(=O)O1 (racemic)	36.7
CCCC(CCC)C(=O)OCC1(CO)C/C(=C/c2cc(C(F)(F)F)cc(C(F)(F)F)c2)C(=O)O1 (racemic)	27.3
O=C1OC(CO)(COC(=O)C(c2ccccc2)c2ccccc2)C/C1=C/c1cccc(C(F)(F)F)c1 (racemic)	61.9
CC(C)(C)CC(=O)OCC1(CO)C/C(=C/c2ccc(F)c(Br)c2)C(=O)O1 (racemic)	19.3
CCCC(CCC)C(=O)OCC1(CO)C/C(=C\c2ccc(C(F)(F)F)cc2)C(=O)O1 (racemic; form 2)	16.6
O=C1OC(CO)(COC(=O)C(c2ccccc2)c2ccccc2)C/C1=C/c1ccc(OC(F)(F)F)cc1 (racemic)	97.6

Structure (SMILES)	Ki [nM]
CC(C)C(=O)OCC1(CO)C/C(=C/c2ccc(F)cc2)C(=O)O1 (racemic)	273
CCCC(CCC)C(=O)OCC1(CO)C/C(=C\c2ccc(F)c(Cl)c2)C(=O)O1 (racemic; form 1)	2.45
CCC(C(=O)OCC1(CO)C/C(=C/c2ccc(OC(F)(F)F)cc2)C(=O)O1)c1ccccc1 (racemic)	82.7
CC(C)c1cc(C(C)C)c(C(=O)OCC2(CO)C/C(=C/c3ccc([N+](=O)[O-])cc3)C(=O)O2)c(C(C)C)c1 (racemic)	124
CCCCCC/C=C1/CC(CO)(COC(=O)c2ccc([N+](=O)[O-])cc2)OC1=O (racemic)	146
CCC(C(=O)OCC1(CO)C/C(=C/c2ccc(F)cc2)C(=O)O1)c1ccccc1 (racemic)	84.3
Cc1ccc(C(=O)OCC2(CO)C/C(=C/c3ccc([N+](=O)[O-])cc3)C(=O)O2)cc1 (racemic)	212
CCCCC(CC)C(=O)OCC1(CO)C/C(=C/c2ccc(C(F)(F)F)cc2)C(=O)O1 (racemic; form 2)	13.1
CCCCCCC(=O)OCC1(CO)C/C(=C/C2CCCCC2)C(=O)O1 (racemic)	77.5
CC(C)(C)CC(=O)OCC1(CO)C/C(=C/c2ccc(-c3ccc(C(F)(F)F)cc3)cc2)C(=O)O1 (racemic)	37
O=C1OC(CO)(COC(=O)C(c2ccccc2)c2ccccc2)C/C1=C/c1ccc(Br)cc1 (racemic)	58.9
CCCCCCC(=O)OCC1(CO)C/C(=C/c2ccc(OC)cc2)C(=O)O1 (racemic)	113
CCCCC(CC)C(=O)OCC1(CO)C/C(=C/c2ccc(F)cc2)C(=O)O1 (racemic)	15.1
CC(CC(=O)OCC1(CO)C/C(=C/c2ccc(Br)cc2)C(=O)O1)CC(C)(C)C (racemic)	27.3
COc1ccc(/C=C2\CC(CO)(COC(=O)c3c(C)cc(C)cc3C)OC2=O)cc1 (racemic; form 1)	3.7
CC(C)(C)CC(=O)OCC1(CO)C/C(=C/c2ccccc2C(F)(F)F)C(=O)O1 (racemic)	41.4
CCCCC(CC)C(=O)OCC1(CO)C/C(=C\c2ccc(Cl)c(F)c2)C(=O)O1 (racemic; form 2)	4.89
Cc1ccc(C(=O)OCC2(CO)C/C(=C/C3CCCCC3)C(=O)O2)cc1 (racemic)	110
O=C1OC(CO)(COC(=O)C(c2ccccc2)c2ccccc2)C/C1=C/c1ccccc1C(F)(F)F (racemic)	133
CN(C)c1ccc(C(=O)OCC2(CO)C/C(=C/c3ccc(C(F)(F)F)cc3)C(=O)O2)cc1 (racemic)	95
CCCCC(CC)C(=O)OCC1(CO)C/C(=C/c2ccc(-c3ccc(C(F)(F)F)cc3)cc2)C(=O)O1 (racemic)	27.4

Structure (SMILES)	Ki [nM]
Cc1ccc(C(=O)OCC2(CO)C/C(=C/c3ccccc3)C(=O)O2)cc1 (racemic)	138
CCCCC(CC)C(=O)OCC1(CO)C/C(=C/c2ccc([N+](=O)[O-])cc2)C(=O)O1 (racemic)	73.5
O=C1OC(CO)(COC(=O)c2ccc(C(F)(F)F)cc2)C/C1=C/c1ccccc1 (racemic)	103
CCCCCCC(=O)OCC1(CO)C/C(=C/c2ccc([N+](=O)[O-])cc2)C(=O)O1 (racemic)	93.8
CC(C)C(=O)OCC1(CO)C/C(=C/c2ccc(-c3ccc(C(F)(F)F)cc3)cc2)C(=O)O1 (racemic)	34.8
COc1ccc(/C=C2\CC(CO)(COC(=O)c3ccc(N(C)C)cc3)OC2=O)cc1 (racemic; form 2)	359
CCCCC(/C=C1/CC(CO)(COC(=O)c2ccc([N+](=O)[O-])cc2)OC1=O)CC (racemic; form 2)	334
CC(CC(=O)OCC1(CO)C/C(=C/c2ccc(F)c(Br)c2)C(=O)O1)CC(C)(C)C (racemic)	17.4
CCCCC(CC)C(=O)OCC1(CO)C/C(=C/c2ccc(OC)cc2)C(=O)O1 (racemic)	53.9
CCCCC(CC)C(=O)OCC1(CO)C/C(=C/c2ccc(F)c(Cl)c2)C(=O)O1 (racemic)	11
CC(C)(C)C(=O)OCC1(CO)C/C(=C/c2ccc(OC(F)(F)F)cc2)C(=O)O1 (racemic)	22.5
Cc1ccccc1C(=O)OCC1(CO)C/C(=C/c2ccccc2)C(=O)O1 (racemic)	135
CCCCC(/C=C1/CC(CO)(COC(=O)c2c(C)cc(C)cc2C)OC1=O)CC (racemic)	66.1
O=C1OC(CO)(COC(=O)C(c2ccccc2)c2ccccc2)C/C1=C/c1ccc(F)c(Br)c1 (racemic)	37.9
O=C1OC(CO)(COC(=O)C(c2ccccc2)c2ccccc2)C/C1=C/c1ccc(F)cc1 (racemic)	81.8
CC(C)(C)CC(=O)OCC1(CO)C/C(=C/c2ccc(F)c(Cl)c2)C(=O)O1 (racemic)	26.4
O=C1OC(CO)(COC(=O)c2ccccc2)C/C1=C/c1ccccc1 (racemic)	232
O=C1OC(CO)(COC(=O)c2ccccc2)C/C1=C/c1ccc([N+](=O)[O-])cc1 (racemic)	320
CC(CC(=O)OCC1(CO)C/C(=C/c2ccc(F)cc2)C(=O)O1)CC(C)(C)C (racemic)	16.8
